Measured values from ChEMBL document CHEMBL2384906, “Biological activity, design, synthesis and structure activity relationship of some novel derivatives of curcumin containing sulfonamides” (Eur J Med Chem, 2013).
Converted amounts (≈) assume the structure as drawn. The source made the active and inactive calls. No cut-off for these calls is given here.

What was measured:
Mus musculus = experiment: Antiinflammatory activity in mouse assessed as inhibition of carrageenan-induced increase in paw volume at 200 mg/kg administered 1 hr prior to carrageenan challenge measured after 3 hrs relative to control; type: functional
In short: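 Mice were fasted 2 h and placed in groups of five. Controls received saline i.p. Phenylbutazone was given at 100 mg/kg i.p., curcumin at 200 mg/kg i.p., and derivatives at 200 mg/kg. After 1 h, 0.1 mL of 1% carrageenan in saline was injected subplantar into the right hind paw. Paw volume was followed by plethysmometer for 3 h, and % inhibition was calculated as (Vc − Vt)/Vc × 100.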

HCT-116 = experiment: Cytotoxicity against human HCT116 cells after 24 hrs by MTT assay; type: functional, cell-based
In short: (§1)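 The MTT assay seeded 5 × 10⁴ cells per well and grew them 24 h in RPMI 1640 with compound at 2.5–200 µM. Medium without cells was the blank and adriamycin the positive control. MTT was added for 4 h at 37 °C, formazan was solubilised, and absorbance was read at 570 nm. IC50 is the concentration that cuts viability 50% against untreated cells.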

QG-56 = experiment: Cytotoxicity against human QG56 cells after 24 hrs by MTT assay; type: functional, cell-based; in short: as §1
HeLa = experiment: Cytotoxicity against human HeLa cells after 24 hrs by MTT assay; type: functional, cell-based; in short: as §1
HepG2 = experiment: Cytotoxicity against human HepG2 cells after 24 hrs by MTT assay; type: functional, cell-based; in short: as §1
Trichoderma viride [1] = experiment: Antifungal activity against Trichoderma viride MTCC 1107 after 48 hrs; type: functional; settings: MTCC 1107, 48 h
Trichoderma viride [2] = experiment: Antifungal activity against Trichoderma viride MTCC 1107 assessed as zone of inhibition at 20 uM after 48 hrs by disc diffusion method; type: functional
In short: (§2)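 Spores from 4-day potato dextrose agar cultures, suspended in sterile water at 1.5 × 10⁵ CFU/mL. 0.2 mL was spread on potato dextrose agar. 5 mm filter-paper discs soaked with test compound were laid on the lawn. Incubation was 48 h at 28 °C, then the inhibition zone was measured in mm. Fluconazole was the positive control and acetone the negative control.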

Trichoderma viride [3] = experiment: Antifungal activity against Trichoderma viride MTCC 1107 assessed as zone of inhibition at 40 uM after 48 hrs by disc diffusion method; type: functional; settings: MTCC 1107, 48 h, read-out: IZ; in short: as §2
Trichoderma viride [4] = experiment: Antifungal activity against Trichoderma viride MTCC 1107 assessed as zone of inhibition at 80 uM after 48 hrs by disc diffusion method; type: functional; settings: MTCC 1107, 48 h, read-out: IZ; in short: as §2
Curvularia lunata [5] = experiment: Antifungal activity against Curvularia lunata MTCC 581 after 48 hrs; type: functional; settings: MTCC 581, 48 h
Curvularia lunata [6] = experiment: Antifungal activity against Curvularia lunata MTCC 581 assessed as zone of inhibition at 20 uM after 48 hrs by disc diffusion method; type: functional; in short: as §2
Curvularia lunata [7] = experiment: Antifungal activity against Curvularia lunata MTCC 581 assessed as zone of inhibition at 40 uM after 48 hrs by disc diffusion method; type: functional; settings: MTCC 581, 48 h, read-out: IZ; in short: as §2
Aspergillus flavus [8] = experiment: Antifungal activity against Aspergillus flavus MTCC 1021 after 48 hrs; type: functional
Curvularia lunata [9] = experiment: Antifungal activity against Curvularia lunata MTCC 581 assessed as zone of inhibition at 80 uM after 48 hrs by disc diffusion method; type: functional; settings: MTCC 581, 48 h, read-out: IZ; in short: as §2
Aspergillus flavus [10] = experiment: Antifungal activity against Aspergillus flavus MTCC 1021 assessed as zone of inhibition at 80 uM after 48 hrs by disc diffusion method; type: functional; in short: as §2
Aspergillus niger [11] = experiment: Antifungal activity against Aspergillus niger MTCC 1108 after 48 hrs; type: functional
Aspergillus niger [12] = experiment: Antifungal activity against Aspergillus niger MTCC 1108 assessed as zone of inhibition at 80 uM after 48 hrs by disc diffusion method; type: functional; in short: as §2
Escherichia coli [13] = experiment: Antimicrobial activity against Escherichia coli ATCC 35218 after 24 hrs by broth micro serial dilution method; type: functional; settings: ATCC 35218, 24 h
In short: (§3)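 This was broth microdilution in autoclaved Mueller-Hinton broth. 150 µL of compound per well was serially diluted […], and 50 µL of test organism was added. Plates were incubated 24 h at 37 °C and optical density was read.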

Escherichia coli [14] = experiment: Antimicrobial activity against Escherichia coli ATCC 35218 assessed as diameter of inhibition zone at 20 uM after 24 hrs by Kirby -Baur disc diffusion method; type: functional
In short: (§4)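 Kirby-Bauer disc diffusion was used. Acetone stocks (160 µM) were serially doubled down to 80, 40 and 20 µM. 4 µL of each went onto 5 mm sterile paper discs, which were dried 30 min at 50 °C. Inoculum was 1.5 × 10⁸ CFU/mL diluted to 3 × 10² CFU/mL, and 50 µL was spread on Mueller-Hinton agar. After 24 h at 37 °C the inhibition-zone diameter was measured. Ciprofloxacin served as positive control.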

Escherichia coli [15] = experiment: Antimicrobial activity against Escherichia coli ATCC 35218 assessed as diameter of inhibition zone at 40 uM after 24 hrs by Kirby -Baur disc diffusion method; type: functional; in short: as §4
Escherichia coli [16] = experiment: Antimicrobial activity against Escherichia coli ATCC 35218 assessed as diameter of inhibition zone at 80 uM after 24 hrs by Kirby -Baur disc diffusion method; type: functional; settings: ATCC 35218, 24 h, read-out: DIZ; in short: as §4
Pseudomonas aeruginosa [17] = experiment: Antimicrobial activity against Pseudomonas aeruginosa ATCC 15499 after 24 hrs by broth micro serial dilution method; type: functional; settings: ATCC 15499, 24 h; in short: as §3
Pseudomonas aeruginosa [18] = experiment: Antimicrobial activity against Pseudomonas aeruginosa ATCC 15499 assessed as diameter of inhibition zone at 20 uM after 24 hrs by Kirby -Baur disc diffusion method; type: functional; in short: as §4
Pseudomonas aeruginosa [19] = experiment: Antimicrobial activity against Pseudomonas aeruginosa ATCC 15499 assessed as diameter of inhibition zone at 40 uM after 24 hrs by Kirby -Baur disc diffusion method; type: functional; in short: as §4
Pseudomonas aeruginosa [20] = experiment: Antimicrobial activity against Pseudomonas aeruginosa ATCC 15499 assessed as diameter of inhibition zone at 80 uM after 24 hrs by Kirby -Baur disc diffusion method; type: functional; settings: ATCC 15499, 24 h, read-out: DIZ; in short: as §4
Salmonella typhi [21] = experiment: Antimicrobial activity against Salmonella typhi ATCC 23564 after 24 hrs by broth micro serial dilution method; type: functional, Salmonella enterica subsp. enterica serovar Typhi; settings: Salmonella enterica, ATCC 23564, 24 h
Salmonella typhi [22] = experiment: Antimicrobial activity against Salmonella typhi ATCC 23564 assessed as diameter of inhibition zone at 20 uM after 24 hrs by Kirby -Baur disc diffusion method; type: functional; settings: Salmonella enterica subsp. enterica serovar Typhi
Salmonella typhi [23] = experiment: Antimicrobial activity against Salmonella typhi ATCC 23564 assessed as diameter of inhibition zone at 40 uM after 24 hrs by Kirby -Baur disc diffusion method; type: functional; settings: Salmonella enterica subsp. enterica serovar Typhi
Salmonella typhi [24] = experiment: Antimicrobial activity against Salmonella typhi ATCC 23564 assessed as diameter of inhibition zone at 80 uM after 24 hrs by Kirby -Baur disc diffusion method; type: functional, Salmonella enterica subsp. enterica serovar Typhi; settings: Salmonella enterica, ATCC 23564, 24 h; read-out: DIZ
Bacillus cereus [25] = experiment: Antimicrobial activity against Bacillus cereus MTCC 7350 after 24 hrs by broth micro serial dilution method; type: functional; settings: MTCC 7350, 24 h; in short: as §3
Bacillus cereus [26] = experiment: Antimicrobial activity against Bacillus cereus MTCC 7350 assessed as diameter of inhibition zone at 20 uM after 24 hrs by Kirby -Baur disc diffusion method; type: functional; in short: as §4
Bacillus cereus [27] = experiment: Antimicrobial activity against Bacillus cereus MTCC 7350 assessed as diameter of inhibition zone at 40 uM after 24 hrs by Kirby -Baur disc diffusion method; type: functional; in short: as §4
Bacillus cereus [28] = experiment: Antimicrobial activity against Bacillus cereus MTCC 7350 assessed as diameter of inhibition zone at 80 uM after 24 hrs by Kirby -Baur disc diffusion method; type: functional; settings: MTCC 7350, 24 h, read-out: DIZ; in short: as §4
Staphylococcus aureus [29] = experiment: Antimicrobial activity against Staphylococcus aureus ATCC 11632 after 24 hrs by broth micro serial dilution method; type: functional; settings: ATCC 11632, 24 h; in short: as §3
Staphylococcus aureus [30] = experiment: Antimicrobial activity against Staphylococcus aureus ATCC 11632 assessed as diameter of inhibition zone at 20 uM after 24 hrs by Kirby -Baur disc diffusion method; type: functional; in short: as §4
Staphylococcus aureus [31] = experiment: Antimicrobial activity against Staphylococcus aureus ATCC 11632 assessed as diameter of inhibition zone at 40 uM after 24 hrs by Kirby -Baur disc diffusion method; type: functional; in short: as §4
Staphylococcus aureus [32] = experiment: Antimicrobial activity against Staphylococcus aureus ATCC 11632 assessed as diameter of inhibition zone at 80 uM after 24 hrs by Kirby -Baur disc diffusion method; type: functional; settings: ATCC 11632, 24 h, read-out: DIZ; in short: as §4
[33] = ATCC 35218, 24 h, read-out: DIZ

COc1cc(/C=C/c2nn(-c3ccccc3)c(/C=C/c3ccc(O)c(OC)c3)c2/N=N/c2ccc(S(=O)(=O)Nc3cc(C)on3)cc2)ccc1O
inhibition in vivo at 200 mg/kg (Mus musculus): 25.8% | IC50 (HCT-116): Not Active | IC50 (QG-56): > 100 µM | IC50 (HeLa): 100 µM | IC50 (HepG2): Not Active | MIC (Trichoderma viride [1]): 40 µM (≈ 28.2 µg/mL) | zone of inhibition at 20 µM (Trichoderma viride [2]; MTCC 1107, 48 h, read-out: IZ): 9 mm | zone of inhibition at 40 µM (Trichoderma viride [3]): 11 mm | zone of inhibition at 80 µM (Trichoderma viride [4]): 13 mm | MIC (Curvularia lunata [5]): 80 µM (≈ 56.4 µg/mL) | zone of inhibition at 20 µM (Curvularia lunata [6]; MTCC 581, 48 h, read-out: IZ): 9 mm | zone of inhibition at 40 µM (Curvularia lunata [7]): 11 mm | MIC (Aspergillus flavus [8]): inactive | zone of inhibition at 80 µM (Curvularia lunata [9]): 13 mm | inhibition zone (IZ) (Aspergillus flavus [10]): inactive | MIC (Aspergillus niger [11]): inactive | inhibition zone (IZ) (Aspergillus niger [12]): inactive | MIC (Escherichia coli [13]): > 80 µM | zone of inhibition at 20 µM (Escherichia coli [14]; [33]): 9 mm | zone of inhibition at 40 µM (Escherichia coli [15]; [33]): 10 mm | zone of inhibition at 80 µM (Escherichia coli [16]): 12 mm | MIC (Pseudomonas aeruginosa [17]): > 80 µM | diameter of the inhibition zone (DIZ) (Pseudomonas aeruginosa [18]): inactive | diameter of the inhibition zone (DIZ) (Pseudomonas aeruginosa [19]): inactive | zone of inhibition at 80 µM (Pseudomonas aeruginosa [20]): 11 mm | MIC (Salmonella typhi [21]): > 80 µM | diameter of the inhibition zone (DIZ) (Salmonella typhi [22]): inactive | diameter of the inhibition zone (DIZ) (Salmonella typhi [23]): inactive | zone of inhibition at 80 µM (Salmonella typhi [24]): 10 mm | MIC (Bacillus cereus [25]): > 80 µM | diameter of the inhibition zone (DIZ) (Bacillus cereus [26]): inactive | diameter of the inhibition zone (DIZ) (Bacillus cereus [27]): inactive | zone of inhibition at 80 µM (Bacillus cereus [28]): 10 mm | MIC (Staphylococcus aureus [29]): > 80 µM | diameter of the inhibition zone (DIZ) (Staphylococcus aureus [30]): inactive | diameter of the inhibition zone (DIZ) (Staphylococcus aureus [31]): inactive | zone of inhibition at 80 µM (Staphylococcus aureus [32]): 10 mm

COc1cc(/C=C/c2noc(/C=C/c3ccc(O)c(OC)c3)c2/N=N/c2ccc(S(=O)(=O)Nc3cc(C)on3)cc2)ccc1O
inhibition in vivo at 200 mg/kg (Mus musculus): 22.5% | IC50 (HCT-116): Not Active | IC50 (QG-56): Not Active | IC50 (HeLa): Not Active | IC50 (HepG2): Not Active | MIC (Trichoderma viride [1]): > 80 µM | inhibition zone (IZ) (Trichoderma viride [2]): inactive | zone of inhibition at 40 µM (Trichoderma viride [3]): 9 mm | zone of inhibition at 80 µM (Trichoderma viride [4]): 12 mm | MIC (Curvularia lunata [5]): > 80 µM | inhibition zone (IZ) (Curvularia lunata [6]): inactive | zone of inhibition at 40 µM (Curvularia lunata [7]): 9 mm | MIC (Aspergillus flavus [8]): inactive | zone of inhibition at 80 µM (Curvularia lunata [9]): 12 mm | inhibition zone (IZ) (Aspergillus flavus [10]): inactive | MIC (Aspergillus niger [11]): inactive | inhibition zone (IZ) (Aspergillus niger [12]): inactive | MIC (Escherichia coli [13]): > 80 µM | diameter of the inhibition zone (DIZ) (Escherichia coli [14]): inactive | diameter of the inhibition zone (DIZ) (Escherichia coli [15]): inactive | zone of inhibition at 80 µM (Escherichia coli [16]): 9 mm | MIC (Pseudomonas aeruginosa [17]): > 80 µM | diameter of the inhibition zone (DIZ) (Pseudomonas aeruginosa [18]): inactive | diameter of the inhibition zone (DIZ) (Pseudomonas aeruginosa [19]): inactive | zone of inhibition at 80 µM (Pseudomonas aeruginosa [20]): 9 mm | MIC (Bacillus cereus [25]): > 80 µM | diameter of the inhibition zone (DIZ) (Bacillus cereus [26]): inactive | diameter of the inhibition zone (DIZ) (Bacillus cereus [27]): inactive | zone of inhibition at 80 µM (Bacillus cereus [28]): 9 mm | MIC (Staphylococcus aureus [29]): > 80 µM | diameter of the inhibition zone (DIZ) (Staphylococcus aureus [30]): inactive | diameter of the inhibition zone (DIZ) (Staphylococcus aureus [31]): inactive | zone of inhibition at 80 µM (Staphylococcus aureus [32]): 9 mm
